The test system of data set [1] is Liver. Put plainly: Drug metabolism in Sprague-Dawley rat liver assessed as nicotinuric acid formation at 300 mg/kg, qd administered through oral gavage for 7 days measured 2 hrs post last dose by LC/MS/MS analysis. Type of data set: ADME, organism-based. Conditions: in vivo.
For a further data set, the system named is Intestine. Put plainly: Drug metabolism in Sprague-Dawley rat intestine assessed as linker EPA metabolite (5Z,8Z,11Z,14Z,17Z)-N-(2-aminoethyl)icosa-5,8,11,14,17-pentaenamide formation at 300 mg/kg, qd administered through oral gavage for 7 days measured 2 hrs post last dose by LC/MS/MS analysis. Conditions: in vivo. In kind it is ADME, organism-based.
The test system of data set [2] is Plasma. Briefly: Metabolic stability in rat plasma at 5 uM up to 2 hrs by LC-MS-MS analysis. In kind it is ADME, cell-free. In a few lines:
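Plasma from each species diluted to 50% with 0.05 M PBS pH 7.4 and prewarmed to 37 °C; compound added at 5 µM final (from DMSO stock diluted in MeOH); triplicate incubations at 37 °C, sampled at 0, 30, 60, 120 min, quenched with acetonitrile containing internal standard, centrifuged, analysed by LC/MS/MS.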

The test system of a further data set is HepG2. Briefly: Inhibition of ApoB secretion in human HepG2 cells after 16 hrs by ELISA. Type of data set: functional, cell-based. (In general: ELISA stands for enzyme-linked immunosorbent assay.)
The subject of data set [3] is Rattus norvegicus. Put plainly: Cmax in Sprague-Dawley rat assessed as nicotinuric acid at 100 mg/kg, po administered as single dose measured up to 6 hrs post dose by LC/MS/MS analysis. Type of data set: ADME, organism-based. More on the design: dose 100 mg/kg, route oral. Conditions: in vivo. In a few lines:
(§1)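 Single oral dose to Sprague Dawley rats; plasma collected at 0.25, 0.5, 1, 2, 4 and 6 hr; analytes in plasma quantified by LC/MS/MS.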

Data set [4] has as its system Plasma. Briefly: Drug metabolism in Sprague-Dawley rat plasma assessed as nicotinuric acid formation at 300 mg/kg, qd administered through oral gavage for 7 days measured 2 hrs post last dose by LC/MS/MS analysis. Type of data set: ADME, organism-based. The note with it: in vivo.
Data set [5] relates to Rattus norvegicus. Put plainly: AUClast in Sprague-Dawley rat assessed as nicotinuric acid at 100 mg/kg, po administered as single dose measured up to 6 hrs post dose by LC/MS/MS analysis. The note with it: in vivo. In kind it is ADME, organism-based. Set-up: dose 100 mg/kg, time < 6 hr, route oral. In a few lines: as §1
For data set [6], the target named is T1, Fatty-acid amide hydrolase 1 (Rattus norvegicus, UniProt P97612).
T1 sequence (P97612 whole entry): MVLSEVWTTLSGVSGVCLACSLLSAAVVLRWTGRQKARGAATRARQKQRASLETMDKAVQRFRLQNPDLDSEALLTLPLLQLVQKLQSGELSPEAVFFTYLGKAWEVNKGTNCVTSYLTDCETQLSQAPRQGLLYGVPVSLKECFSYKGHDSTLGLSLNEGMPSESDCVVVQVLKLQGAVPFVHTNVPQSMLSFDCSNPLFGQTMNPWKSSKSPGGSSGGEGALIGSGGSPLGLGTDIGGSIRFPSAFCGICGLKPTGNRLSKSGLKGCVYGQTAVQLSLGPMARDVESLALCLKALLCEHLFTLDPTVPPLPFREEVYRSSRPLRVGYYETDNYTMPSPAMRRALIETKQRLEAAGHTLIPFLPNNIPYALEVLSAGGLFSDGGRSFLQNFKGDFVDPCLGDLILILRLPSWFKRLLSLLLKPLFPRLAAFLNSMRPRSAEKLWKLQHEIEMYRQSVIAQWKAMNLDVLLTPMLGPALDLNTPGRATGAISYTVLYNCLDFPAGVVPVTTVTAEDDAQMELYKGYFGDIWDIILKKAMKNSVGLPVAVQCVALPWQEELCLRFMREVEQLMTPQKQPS
Put plainly: Drug metabolism in rat liver lysate assessed as FAAH-mediated compound hydrolysis at 5 uM by LC-MS-MS analysis in the presence of PF3845. In kind it is ADME, tissue-based. Put shortly: (§2)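 Rat liver lysate, 3 mg/mL final, in 50 mM HEPES / 1 mM EDTA buffer, pre-equilibrated 20 min at 37 °C; reaction started by adding compound in DMSO; incubated at 37 °C and loss of starting material monitored by LC/MS/MS; FAAH inhibitor PF-3845 added where indicated.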

The target in data set [7] is T1, Fatty-acid amide hydrolase 1. Briefly: Drug metabolism in rat liver lysate assessed as FAAH-mediated compound hydrolysis at 5 uM by LC-MS-MS analysis. Type of data set: ADME, tissue-based. In a few lines:
as §2

Data set [8] concerns Plasma. Put plainly: Drug metabolism in Sprague-Dawley rat plasma assessed as salicylic acid formation at 300 mg/kg, po administered for 7 days measured 4 hrs post dose on day 7. In kind it is ADME, organism-based. Conditions: in vivo. Put shortly: (§3)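 Male Sprague Dawley rats, groups of 4, dosed orally at 300 mg/kg once daily for 14 days. Animals killed on days 1, 3, 7 and 14, with plasma, brain, epididymal fat, liver and muscle taken 4 hr after dosing. Parent, salicylic acid and salicyluric acid were measured.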

Data set [9] is described as follows: AUClast in Sprague-Dawley rat at 300 mg/kg, po measured up to 24 hrs post dose. In kind it is ADME, organism-based. More on the design: dose 300 mg/kg, time < 24 hr, route oral. The note with it: in vivo. Put shortly:
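Single oral dose of 300 mg/kg to Sprague Dawley rats. Plasma collected at 0, 0.5, 1, 2, 4, 8 and 24 hr. Analytes were the parent, the salicylate-linker and linker-DHA metabolites, salicylic acid and salicyluric acid; Cmax and AUClast derived.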

Data set [10] is described as follows: Plasma concentration in Sprague-Dawley rat at 300 mg/kg, po administered for 7 days measured 4 hrs post dose on day 7. In kind it is ADME, organism-based. In a few lines: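 Male Sprague Dawley rats in groups of 4 received 300 mg/kg orally once daily for up to 14 days. Animals were sacrificed on days 1, 3, 7 and 14, with plasma and tissues (brain, epididymal fat, liver, muscle) collected 4 h after dosing. Samples were analysed by LC/MS/MS for parent compound, salicylic acid and salicyluric acid.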

In data set [11] the test system is Liver. Briefly: Drug metabolism in Sprague-Dawley rat liver assessed as salicyluric acid formation at 300 mg/kg, po administered for 14 days followed by 7 day washout cycle measured on day 21. In kind it is ADME, organism-based. The note with it: in vivo.
Data set [12] is described as follows: Drug uptake in Sprague-Dawley rat epididymal fat at 300 mg/kg, po administered for 7 days measured 4 hrs post dose on day 7. Type of data set: ADME, organism-based, Epididymal fat pad. Conditions: read-out: Drug uptake. In a few lines: as §3
Data set [13] concerns Brain. Put plainly: Drug metabolism in Sprague-Dawley rat brain assessed as salicylic acid formation at 300 mg/kg, po administered for 14 days followed by 7 day washout cycle measured on day 21. In kind it is ADME, organism-based. The note with it: in vivo.
Data set [14] relates to Plasma. Briefly: Drug metabolism in Sprague-Dawley rat plasma assessed as salicyluric acid formation at 300 mg/kg, po administered for 14 days followed by 7 day washout cycle measured on day 21. In kind it is ADME, organism-based. The note with it: in vivo.
In data set [15] the test system is Muscle tissue. Briefly: Drug metabolism in Sprague-Dawley rat muscle assessed as salicylic acid formation at 300 mg/kg, po administered for 7 days measured 4 hrs post dose on day 7. In kind it is ADME, organism-based. Conditions: in vivo. Put shortly:
as §3

Data set [16] concerns Liver. Briefly: Drug metabolism in Sprague-Dawley rat liver assessed as salicyluric acid formation at 300 mg/kg, po administered for 7 days measured 4 hrs post dose on day 7. Type of data set: ADME, organism-based. Conditions: in vivo. Put shortly: as §3
Data set [17] concerns Liver. Briefly: Drug metabolism in Sprague-Dawley rat liver assessed as salicylic acid formation at 300 mg/kg, po administered for 14 days followed by 7 day washout cycle measured on day 21. In kind it is ADME, organism-based. Conditions: in vivo.
For data set [18], the system named is Brain. Put plainly: Drug metabolism in Sprague-Dawley rat brain assessed as salicylic acid formation at 300 mg/kg, po administered for 7 days measured 4 hrs post dose on day 7. In kind it is ADME, organism-based. Conditions: in vivo. Put shortly:
as §3

The test system of data set [19] is Liver. Briefly: Drug metabolism in Sprague-Dawley rat liver assessed as salicylic acid formation at 300 mg/kg, po administered for 7 days measured 4 hrs post dose on day 7. Type of data set: ADME, organism-based. The note with it: in vivo. In a few lines:
as §3

Data set [20] relates to Muscle tissue. Briefly: Drug metabolism in Sprague-Dawley rat muscle assessed as salicyluric acid formation at 300 mg/kg, po administered for 7 days measured 4 hrs post dose on day 7. Conditions: in vivo. Type of data set: ADME, organism-based. In a few lines:
as §3

On to `CC/C=C\C/C=C\C/C=C\C/C=C\C/C=C\CCCC(=O)NCCNC(=O)c1cccnc1`, for which the Drug metabolism is 1356 ng/g in the data set with Liver [1]; 74 ng/g in the data set with Intestine; 3220 ng/mL in the data set with Plasma [4]; “metabolite_notdetected” in [6]; “tde” in data set [7] (TDE = time-dependent effect). The Stability result in the data set with Plasma [2] was “Stable”. Further, the inhibition entry in the data set on HepG2 is “Dose-dependent effect”. Further, the IC50 (commonly the point on the concentration scale where inhibition reaches its midpoint) in the data set with HepG2 (HepG2, 16 h) turned out to be 27 µM. The Cmax – broadly, the highest concentration seen after dosing – in the data set on Rattus norvegicus [3] came to 1131 ng/mL. Further, in the data set with Rattus norvegicus [5], the AUClast turned out to be 3484 ng·h/mL.
Consider `CC/C=C\C/C=C\C/C=C\C/C=C\C/C=C\C/C=C\CCC(=O)NCCNC(=O)c1ccccc1O` [EDASALONEXENT], for which the Drug metabolism in the data set with Plasma [8] is 154.2 ng/mL; in the data set with Liver [11], “metabolite_notdetected”; in the data set on Brain [13], “metabolite_notdetected”; in the data set on Plasma [14], “metabolite_notdetected”; in the data set with Muscle tissue [15], 265.73 ng/g; in the data set on Liver [16] it was 506.48 ng/g. Moreover, the Drug metabolism result with Liver [17] was “metabolite_notdetected”; in the data set with Brain [18], 53.32 ng/g; in data set [6], “metabolite_notdetected”; in the data set with Liver [19], 235.91 ng/g; in the data set on Muscle tissue [20] it was 165.21 ng/g; in data set [7], “metabolite_detected”. In data set [9], the AUC(0-t) (commonly the area under the concentration-time curve up to a stated or last time point) at 24 h came out at 1940 ng·h/mL. Besides, the results for the concentration at 4 h in [10] and in data set [12] were 116 ng/mL and 772 ng/g, respectively.

For the origin of these results see ChEMBL document CHEMBL3785029, “Synthesis and Characterization of Fatty Acid Conjugates of Niacin and Salicylic Acid” (J Med Chem, 2016).
